High-throughput results deposited in PubChem BioAssay by several laboratories.
Most compounds without a hit are left out; they make up all but 1.6% or so of the library.
Arrestin-AP2 inh – blocks beta-arrestin peptide binding to AP2 adaptin; FITC-arrestin peptide / GST-AP2 beads, flow cytometry; AP2 beta2 appendage carries R879A mutation; inhibition, % at 10 µM; 340,000 tested, 0.31% active; AID 504490;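 active means inhibition above a set limit, near 3 SD of compounds lacking own fluorescence, cut at about 54% in these data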;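 further: plate controls were DMSO wells for no effect and 5 µM unlabelled arrestin peptide for full effect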
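System: GST-AP2 R879A glutathione beads | Also added: FITC-arrestin peptide, 50 nM | Times: 12 min plus 1 h, RT | Signal: Bead flow cytometry, FITC channel | Buffer or medium: PBS with 0.05% Tween 20 and 0.1% BSA | Read-out basis: Percent drop in bead-associated FITC signal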
SKN-1 inh – inhibitors of C. elegans SKN-1. C. elegans VP596 Pgst-4::GFP/RFP ratio, acrylamide-induced, 24 h. inhibition, % at 21.8 µM. 360,000 tested, 0.49% active;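 active means interference check ratio from 0.5 to 1.5 plus GFP to RFP signal ratio inhibition reaching or exceeding a fixed threshold, cut at about 30% in these data, passing the limit was not always enough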
MT1-MMP act inh – MT1-MMP (human) activation inhibition. P50281. HT1080 RFP-PRO-GFP cells, GFP/RFP ratio fluorescence, overnight; percent of plate control window, DMSO zero. GFP/RFP ratio change, % at 20 µM. 360,000 tested, 0.061% active;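 active means GFP/RFP ratio change of at least 30% with cell ATP level not reduced by more than half and red fluorescence within 50% of control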
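Assay system: HT1080 cells carrying an RFP-PRO-GFP reporter | Dosing: Single dose of 20 µM compound, 1% DMSO final | Incubation: Cells overnight before dosing, compound overnight, 37 °C, 5% CO2 | Evaluation: GFP/RFP fluorescence ratio | Control set: DMSO and RFP-L50D-GFP cell wells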
Rin1 Abl inh – inhibitors of human Rin1-Abl protein interaction | inhibition, % at 7.35 µM | TR-FRET Rin1/Abl binding, biochemical | P00519+Q13671 | 360,000 tested, 0.4% active; in the data active means inhibition above about 5%, passing the limit was not always enough
Tb MetRS inh – Trypanosoma brucei MetRS inhibition; purified T. brucei MetRS, ATP depletion, Kinase-Glo luminescence; 360,000 tested, 0.4% active; inhibition, % at 11.9 µM;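 active means inhibition above a per-plate cutoff of the control wells' mean inhibition plus 3 SD, cut at about 5.5% in these data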;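 further: 0% = DMSO wells median and 100% = median of wells with control inhibitor compound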
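Dosing: 11.9 µM compound single dose, 0.9% DMSO; Assay system: purified T. brucei MetRS enzyme; Measured by: Kinase-Glo luciferase luminescence reporting remaining unconsumed ATP; Schedule: 15 min plus 2 h at 25 °C.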
TbMetRS confirm – Trypanosoma brucei MetRS inhibition confirmed. shares compounds with Tb MetRS inh. T. brucei MetRS enzyme, luminescence (ATP depletion). inhibition, % at 11.9 µM. 1,400 tested, 93% active; in the data active means inhibition above about 7%
Jurkat tox – kills Jurkat cells in T. brucei MetRS counterscreen | shares compounds with Tb MetRS inh | inhibition, % at 8.3 µM | 1,400 tested, 12% active | Jurkat cells viability, ATP luminescence | AID 624413; in the data active means inhibition above about 15%;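 further: 0% = vehicle and 100% = reference inhibitor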
TbMetRS FP orth – orthogonal test for Trypanosoma brucei MetRS inhibitors; shares compounds with Tb MetRS inh; purified T. brucei MetRS, fluorescence polarization; inhibition, % at 11.9 µM; 1,400 tested, 44% active; AID 651607; in the data active means inhibition above about 17%;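 further: 0% = vehicle wells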
* = called active by the depositor; x = not tested or not shown.

SMILES | Arrestin-AP2 inh | SKN-1 inh | MT1-MMP act inh | Rin1 Abl inh | Tb MetRS inh | TbMetRS confirm | Jurkat tox | TbMetRS FP orth
Cc1[nH]ccc(=O)c1OCc1ccccc1 | 18 | 22 | 2 | 2 | 0 | x | x | x
CCN(CC)S(=O)(=O)c1ccc(N2CCOCC2)c(NCC(=O)Nc2ccc(F)cc2)c1 | 8 | -3 | 3 | 0 | 22* | 33* | 1 | 15
CC(C)CN1C(=O)C(=O)N(CC(=O)NCCCc2ccccc2)C1=O | x | 13 | 4 | -1 | 0 | x | x | x
CCO[C@@H]1OC(C(=O)NCc2nc3ccccc3[nH]2)=C[C@H](C)[C@H]1CCCO | x | -21 | 4 | 4 | 0 | x | x | x
O=C(NCc1cc(Cl)cc(Cl)c1)c1ccc2nc(COCCO)[nH]c2c1 | x | 14 | 6 | -3 | 21* | 55* | -8 | 30*
COc1ccccc1NS(=O)(=O)c1cc(NC(=O)Nc2ccccc2)ccc1N1CCCCC1 | -10 | 10 | 6 | -5 | 6.2* | 11* | -1 | 17*
O=C(NNC(=O)c1ccc(-n2cncn2)c([N+](=O)[O-])c1)c1ccc(Cl)cc1 | 11 | -2 | 1 | -3 | 60* | 82* | 1 | 65*
O=C(Nc1ccc(F)cc1)Nc1ccc(N2CCCC2)c(S(=O)(=O)Nc2ccccc2Cl)c1 | 20 | 7 | -28 | -2 | 11* | 27* | 67* | 44*
CSCC[C@H](NC(=O)c1ccc(Cl)c([N+](=O)[O-])c1)c1nc2ccccc2[nH]1 | 21 | 0 | 0 | -3 | 56* | 73* | 9 | 43*
COc1ccc(C2=C(c3ccc([N+](=O)[O-])cc3)C(=O)OC2)cc1 | 7 | 8 | -2 | -4 | 0 | x | x | x
Cn1cnc2cc(NCc3ccc(Cl)cc3)ccc21 | 3 | 14 | 8 | -1 | 7.2* | 16* | 1 | 1
Fc1ccccc1CSCc1nc2ccccc2[nH]1 | -4 | 12 | 5 | -2 | 1 | x | x | x
COc1ccccc1C(=O)NCCC(=O)N1CCN(C(=O)c2ccco2)CC1 | -7 | 4 | -2 | -1 | 0 | x | x | x
O=C(Nc1ccccc1)Nc1ncc([N+](=O)[O-])s1 | 4 | -3 | -7 | -4 | 6.4* | 10* | 63* | -3
O=c1c2c([nH]c3ccc(Br)cc13)CCCC2 | -3 | 22 | -1 | 2 | 14* | 27* | 5 | 14
N=c1sccn1CC(=O)NCc1ccc(Cl)cc1Cl | -11 | 13 | 0 | 0 | 29* | 51* | 0 | 17
O=C(CN1CCN(C(=O)C2CCN(C(=O)/C=C/c3ccccc3)CC2)CC1)Nc1ccc(F)cc1 | 22 | 23 | 5 | 3 | 0 | x | x | x
O=C(CCCOc1ccc(Cl)cc1Cl)NCCc1nnc2ccccn12 | 5 | 14 | 3 | 2 | 7.8* | 19* | 0 | 12
O=c1c(Cc2ccc(Cl)cc2Cl)c(O)ccn1Cc1ccc(Cl)cc1 | -14 | -1 | 4 | -1 | 5.9* | 16* | 6 | 13
COc1ccc2ccccc2c1C=NN1CCCCC1 | x | -3 | 1 | 0 | 0 | x | x | x
COc1ccc(CCNS(=O)(=O)c2cccc3nsnc23)cc1OC | -6 | 11 | 3 | -2 | 0 | x | x | x
OC(c1ccc(F)c(F)c1)c1nc(-c2cnc3ccccc3c2)cs1 (stereo not given) | x | 0 | -3 | -5 | 1 | x | x | x
Cc1cccc(C)c1NC(=O)C(c1ccnc2ccccc12)N1CCN(C)CC1 (stereo not given) | x | 12 | 5 | x | -1 | x | x | x
CC(C)(C)[C@H]1C=C(C(=O)NCc2nc3ccccc3[nH]2)O[C@@H](OCCCCO)C1 | 3 | 12 | 0 | 0 | 57* | 97* | -6 | 61*
